Experimental data taken from PubChem BioAssay AID623886 (Johns Hopkins Ion Channel Center, 2012).
Calls of active or inactive are those of the source.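 How the source made its calls: active means peak inhibition of the KCNQ2 potassium channel above 30% at some tested dose, plus a fitted dose response curve; inactive means no inhibition at any dose, or no curve.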

Each compound was assayed against Potassium voltage-gated channel subfamily KQT member 2 (Rattus norvegicus) (UniProt O88943) (assay: KCNQ2 channel inhibition, SAR follow-up, selectivity assay for KCNK9 inhibitor project, cell-based, FluxOR thallium flux, concentration-response (AID 623886)). Conditions: KCNQ2 cell line, FluxOR thallium flux fluorescence; series mostly up to 30 µM.
Outline: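 Material: CHO cells expressing KCNQ2 potassium channel | Also added: K2SO4/Tl2SO4 stimulus (5x stock 25 mM, 7 mM) | Replication: Duplicate or more | Timing: FluxOR dye loading 90 min, compound pre-exposure 20 min, both room temperature | Measure: Fluorescence range-to-baseline ratio | Measured by: Kinetic thallium-sensitive dye fluorescence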

Chain of Potassium voltage-gated channel subfamily KQT member 2 (Rattus norvegicus) (O88943 whole entry, looked up): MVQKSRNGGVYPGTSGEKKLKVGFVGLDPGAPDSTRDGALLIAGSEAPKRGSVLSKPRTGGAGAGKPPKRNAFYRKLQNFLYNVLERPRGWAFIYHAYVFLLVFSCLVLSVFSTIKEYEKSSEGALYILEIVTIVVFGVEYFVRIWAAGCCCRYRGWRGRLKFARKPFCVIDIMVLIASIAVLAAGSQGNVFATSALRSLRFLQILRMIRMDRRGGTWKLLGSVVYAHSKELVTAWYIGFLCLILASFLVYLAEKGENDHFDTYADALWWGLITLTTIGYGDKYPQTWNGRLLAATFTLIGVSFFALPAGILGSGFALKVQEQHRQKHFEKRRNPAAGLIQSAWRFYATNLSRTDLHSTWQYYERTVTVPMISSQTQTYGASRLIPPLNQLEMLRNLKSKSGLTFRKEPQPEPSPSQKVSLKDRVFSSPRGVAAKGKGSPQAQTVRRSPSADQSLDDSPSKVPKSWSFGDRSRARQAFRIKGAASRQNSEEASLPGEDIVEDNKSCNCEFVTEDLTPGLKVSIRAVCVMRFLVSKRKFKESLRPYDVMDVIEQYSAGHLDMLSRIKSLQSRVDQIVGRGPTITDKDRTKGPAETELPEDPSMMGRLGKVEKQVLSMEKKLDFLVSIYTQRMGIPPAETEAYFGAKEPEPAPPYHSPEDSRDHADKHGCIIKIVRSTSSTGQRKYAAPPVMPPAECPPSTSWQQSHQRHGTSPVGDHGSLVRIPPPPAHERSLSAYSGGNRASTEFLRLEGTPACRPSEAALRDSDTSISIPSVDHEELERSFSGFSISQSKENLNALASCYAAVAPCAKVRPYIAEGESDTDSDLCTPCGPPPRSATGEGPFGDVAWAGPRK

outcome, inactive:
Cc1cccc(C(=O)Nc2ccc(C(=O)Nc3ccccc3)cc2)c1, Cc1cccc(NC(=O)c2ccccc2NC(=O)c2ccccc2)c1, Cc1cccc(NC(=O)c2cccc(NC(=O)c3ccccc3)c2)c1, Cc1cccc(C(=O)Nc2cccc(C(=O)Nc3ccccc3)c2)c1, Cc1cccc(C(=O)Nc2ccccc2C(=O)Nc2ccccc2)c1
